Source: ChEMBL document CHEMBL2169776, “Antimicrobial activity of peptidomimetics against multidrug-resistant Escherichia coli: a comparative study of different backbones” (J Med Chem, 2012)
Values after ≈ are worked out from the molar mass of the structure shown.

Key:
[1] = Hemolytic activity against human RBCs after 1 hr by spectrophotometry; format: ADME, cell-based; details: erythrocyte
Summary of the method: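 Freshly drawn human erythrocytes washed in TBS (pH 7.2, 10 mM Tris, 150 mM NaCl), 1% v/v suspension mixed with 2-fold serial dilutions (1−128 μM) in water; 1 h at 37 °C. After pelleting, supernatant diluted 1:1 with water and hemoglobin read at OD 405 nm. Melittin (400 μg/mL) = 100%, TBS = 0%. Value is the lowest concentration giving ≥10% lysis.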

Escherichia coli [2] = assay: Antibacterial activity against Escherichia coli ATCC 25922 after 16 to 20 hrs by broth microdilution assay; format: functional
Klebsiella pneumoniae [3] = assay: Antibacterial activity against multidrug resistant KPC producing Klebsiella pneumoniae isolate after 16 to 20 hrs by broth microdilution assay; format: functional
Staphylococcus aureus = assay: Antibacterial activity against methicillin-resistant Staphylococcus aureus isolate after 16 to 20 hrs by broth microdilution assay; format: functional
Klebsiella pneumoniae [4] = assay: Antibacterial activity against multidrug resistant NDM-1 producing Klebsiella pneumoniae isolate after 16 to 20 hrs by broth microdilution assay; format: functional
HeLa = assay: Cytotoxicity against human HeLa cells assessed as growth inhibition after 1 hr; format: cell-based
Summary of the method: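 HeLa cells seeded at 9000 per well, cultured 24 h; at 80−100% confluency washed with HBSS and exposed 1 h (37 °C, 50 rpm) to 2-fold serial dilutions in EMEM. After washing, MTS/PMS (240/2.4 μg/mL) in HBSS added for 1.5 h; formazan read at 492 nm. 0.2% SDS = 0%, EMEM alone = 100%. Test range 1−128 or 8−1024 μM; IC50 reported.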

[5] = Therapeutic index, ratio of HC10 for human erythrocyte cells to MIC for multidrug resistant bacterial strains; details: read-out: TI
Summary of the method: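 TI = hemolytic activity divided by median of MIC values. Hemolysis: washed fresh human RBCs (1% v/v in TBS, pH 7.2) with 2-fold oligomer dilutions (1–128 μM), 37 °C, 1 h; supernatant OD 405 nm; melittin 400 μg/mL = 100%, TBS = 0%. HA = concentration giving ≥10% lysis. MICs by broth microdilution, 35 °C, 16–20 h.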

Escherichia coli [6] = assay: Antibacterial activity against multidrug resistant ESBL producing Escherichia coli isolate after 16 to 20 hrs by broth microdilution assay; format: functional
[7] = Proteolytic stability of compound in presence of Pronase by reverse phase HPLC analysis; format: ADME
Summary of the method: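 Oligomer (2 mg/mL solution, 250 μL) incubated with Pronase (1.0 mg/mL solution, 50 μL) in 10 mM Tris pH 7.5 (1.2 mL); enzyme activity first confirmed on Nα-benzoyl arginine. Degradation followed by analytical reverse-phase HPLC (10−60% B) at 6, 12, 18 and 50 h; degradation product identified by HRMS.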

Escherichia coli [8] = assay: Antibacterial activity against multidrug resistant NDM-1 producing Escherichia coli isolate after 16 to 20 hrs by broth microdilution assay; format: functional
Escherichia coli [9] = assay: Antibacterial activity against multidrug resistant Amp-C producing Escherichia coli isolate after 16 to 20 hrs by broth microdilution assay; format: functional

Row | Structure (SMILES) | HC10 [1] [µM] | MIC (Escherichia coli [2]) [µM] | MIC (Klebsiella pneumoniae [3]) [µM] | MIC (Staphylococcus aureus) [µM] | MIC (Klebsiella pneumoniae [4]) [µM] | IC50 (HeLa) [µM] | selectivity ratio [5] | MIC (Escherichia coli [6]) [µM] | Stability [7] | MIC (Escherichia coli [8]) [µM] | MIC (Escherichia coli [9]) [µM]
1 | CC(=O)N[C@H](CCCCN)C(=O)N[C@H](Cc1ccccc1)C(=O)N[C@H](CCCCN)C(=O)N[C@H](Cc1ccccc1)C(=O)N[C@H](CCCCN)C(=O)N[C@H](Cc1ccccc1)C(=O)N[C@H](CCCCN)C(=O)N[C@H](Cc1ccccc1)C(=O)N[C@H](CCCCN)C(=O)N[C@H](Cc1ccccc1)C(=O)N[C@H](CCCCN)C(=O)N[C@H](Cc1ccccc1)C(=O)N[C@H](CCCCN)C(=O)N[C@H](Cc1ccccc1)C(=O)N[C@H](CCCCN)C(=O)N[C@H](Cc1ccccc1)C(N)=O | < 1 | 128 (≈ 290 µg/mL) | 256 (≈ 579 µg/mL) | 16 (≈ 36.2 µg/mL) | 256 (≈ 579 µg/mL) | 18.1 | < 0.008 | 256 (≈ 579 µg/mL) | Stable | 128 (≈ 290 µg/mL) | 256 (≈ 579 µg/mL)
2 | CC(=O)N[C@@H](CCCCN)C(=O)N[C@H](CC(=O)N[C@@H](CCCCN)C(=O)N[C@H](CC(=O)N[C@@H](CCCCN)C(=O)N[C@H](CC(=O)N[C@@H](CCCCN)C(=O)N[C@H](CC(=O)N[C@@H](CCCCN)C(=O)N[C@H](CC(=O)N[C@@H](CCCCN)C(=O)N[C@H](CC(=O)N[C@@H](CCCCN)C(=O)N[C@H](CC(=O)N[C@@H](CCCCN)C(=O)N[C@H](CC(N)=O)Cc1ccccc1)Cc1ccccc1)Cc1ccccc1)Cc1ccccc1)Cc1ccccc1)Cc1ccccc1)Cc1ccccc1)Cc1ccccc1 | 64 | 64 (≈ 152 µg/mL) | 128 (≈ 304 µg/mL) | 32 (≈ 76 µg/mL) | 128 (≈ 304 µg/mL) | 31.1 | 1 | 32 (≈ 76 µg/mL) | Stable | 64 (≈ 152 µg/mL) | 32 (≈ 76 µg/mL)
